This note sets out measurements from ChEMBL document CHEMBL4354800, “Amphiphilic nebramine-based hybrids Rescue legacy antibiotics from intrinsic resistance in multidrug-resistant Gram-negative bacilli” (Eur J Med Chem, 2019).

Common to all, as to assay type: functional
Assay [1] has as its system Pseudomonas aeruginosa. In words: Potentiation of minocycline-induced antibacterial activity against MDR/XDR Pseudomonas aeruginosa isolate 101885 harboring GyrA T83I mutant assessed as fold reduction in minocycline MIC at 7.5 uM incubated for 18 hrs by broth microdilution method. For orientation: In broth dilution the organism is exposed to a series of concentrations in liquid medium.

In assay [2] the test system is Pseudomonas aeruginosa. As to the kind of experiment: Potentiation of minocycline-induced bactericidal activity in Pseudomonas aeruginosa PAO1 at 0.5 times MIC incubated for 24 hrs in presence of 4 ug/ml minocycline by time kill curve assay relative to control. An outline of the steps:
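Time-kill. An overnight PAO1 culture was adjusted to 0.5 McFarland in saline and diluted 1:50 in LB. Cells were exposed to the adjuvant at ½× MIC plus fixed minocycline for 24 h at 37 °C. Aliquots taken at intervals were serially diluted in PBS and plated on LB agar; colonies were counted after 20 h at 37 °C. Controls were untreated cells and colistin at 4× MIC.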

In another assay the test system is Escherichia coli. In words: Antimicrobial activity against Escherichia coli 107115 incubated for 18 hrs by broth dilution method. The note with it: Escherichia coli, 107115, 18 h. In outline: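 Broth microdilution per CLSI: overnight cultures set to 0.5 McFarland in saline, diluted 1:50 in Mueller-Hinton broth to a final 5 × 10^5 CFU/mL, added to 2-fold serial dilutions, incubated 18 h at 37 °C; MIC is the lowest concentration without visible turbidity, confirmed at 590 nm.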

Assay [3] concerns Klebsiella pneumoniae. As to the kind of experiment: Potentiation of rifampicin-induced antibacterial activity against Klebsiella pneumoniae 113250 assessed as fold reduction in rifampicin MIC at 4.1 uM incubated for 18 hrs by broth dilution method. An outline of the steps:
(§1)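 Antibiotic MIC determined by CLSI broth microdilution (MHB, 5 × 10^5 CFU/mL, 18 h, 37 °C), once alone and once with a fixed concentration of the adjuvant. Potentiation is the ratio of the antibiotic MIC alone to its MIC in the presence of the adjuvant.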

In assay [4] the test system is Klebsiella pneumoniae. In words: Potentiation of minocycline-induced antibacterial activity against Klebsiella pneumoniae 116381 assessed as fold reduction in minocycline MIC at 4.1 uM incubated for 18 hrs by broth dilution method. An outline of the steps: as §1
Assay [5] deals with Klebsiella pneumoniae. As to the kind of experiment: Synergistic antibacterial activity against Klebsiella pneumoniae 113254 assessed as fractional inhibitory concentration index in presence of rifampicin incubated for 18 hrs by broth dilution method. An outline of the steps: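 Checkerboard titration of the adjuvant against the antibiotic, run under the CLSI microdilution conditions (MHB, 5 × 10^5 CFU/mL, 18 h, 37 °C). Each agent's FIC is its MIC in combination divided by its MIC alone; FICI is the sum of the two FICs. FICI ≤0.5 was read as synergy, >0.5–4.0 as no interaction, and >4.0 as antagonism.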

On to `COc1c(N2C[C@@H]3CCCN(CCCCCCCCCCCCO[C@@H]4[C@@H](O)[C@H](N)C[C@H](N)[C@H]4O[C@H]4O[C@H](CN)[C@@H](O)C[C@H]4N)[C@@H]3C2)c(F)cc2c(=O)c(C(=O)O)cn(C3CC3)c12.Cl.Cl.Cl.Cl.Cl`, for which the “fold change (FC)” value in the assay on Pseudomonas aeruginosa [1] turned out to be 16. In the assay with Pseudomonas aeruginosa [2], the Activity is recorded as 100%.
As usually defined, the MIC is the least concentration at which growth counts as inhibited. The low end stands for inhibition by little substance, the high end for a need for much substance. In turn, `Cl.Cl.Cl.Cl.Cl.NC[C@H]1O[C@H](O[C@H]2[C@H](OCCCCCCCCCCCCN3CCN(c4cc5c(cc4F)c(=O)c(C(=O)O)cn5C4CC4)CC3)[C@@H](O)[C@H](N)C[C@@H]2N)[C@H](N)C[C@@H]1O` displayed an MIC against Escherichia coli of 32 µg/mL. Besides, the “fold change (FC)” value was 128 with Klebsiella pneumoniae [3] and 16 with Klebsiella pneumoniae [4]. For the same molecule, the “fractional inhibitory concentration index (FICI)” value with Klebsiella pneumoniae [5] turned out to be 0.047.
